Results on 20 compounds are retold here after ChEMBL document CHEMBL3596171, “Interrogating alkyl and arylalkylpolyamino (bis)urea and (bis)thiourea isosteres as potent antimalarial chemotypes against multiple lifecycle forms of Plasmodium falciparum parasites” (Bioorg Med Chem, 2015).

Series [1] concerns Plasmodium falciparum. The experiment in a line: Antiplasmodial activity against asexual intraerythrocytic ring stage of chloroquine-sensitive Plasmodium falciparum 3D7 infected in human O+ erythrocytes assessed as inhibition of parasitic proliferation after 96 hrs by SYBR Green-1 based fluorescence assay. The series is classed as functional, organism-based. To be noted: 3D7, 96 h.

Series [2] concerns Plasmodium falciparum. Kind of series: Antiplasmodial activity against chloroquine-resistant Plasmodium falciparum Dd2. The series is classed as functional, organism-based.
For series [3], the system named is Plasmodium falciparum. Kind of series: Antiplasmodial activity against asexual intraerythrocytic ring stage of chloroquine-resistant Plasmodium falciparum W2 infected in human O+ erythrocytes assessed as inhibition of parasitic proliferation after 96 hrs by SYBR Green-1 based fluorescence assay. The series is classed as functional, organism-based. To be noted: W2, 96 h.

Series [4] concerns Plasmodium falciparum. Kind of series: Antiplasmodial activity against asexual intraerythrocytic ring stage of antifolate-resistant Plasmodium falciparum HB3 infected in human O+ erythrocytes assessed as inhibition of parasitic proliferation after 96 hrs by SYBR Green-1 based fluorescence assay. The format is functional, organism-based. To be noted: HB3, 96 h.
For series [5], the system named is Plasmodium falciparum. Kind of series: Resistance index, ratio of IC50 for asexual intraerythrocytic ring stage of chloroquine-resistant Plasmodium falciparum W2 infected in human O+ erythrocytes to IC50 for asexual intraerythrocytic ring stage of chloroquine-sensitive Plasmodium falciparum 3D7 infected in human O+ erythrocytes. The format is functional.
For series [6], the system named is HepG2. The experiment in a line: (§1) Cytotoxicity against human HepG2 cells assessed as inhibition of cell growth after 48 hrs by LDH assay. The series is classed as cell-based. The settings on record: hepg2, 48 h.
Series [7] in a line: Selectivity index, ratio of GI50 for human HepG2 cells to IC50 for asexual intraerythrocytic ring stage of chloroquine-sensitive Plasmodium falciparum 3D7 infected in human O+ erythrocytes. The series is classed as functional.
Series [8] relates to Plasmodium falciparum. The experiment in a line: Plasmocidal activity against intraerythrocytic early trophozoitic stage of chloroquine-sensitive Plasmodium falciparum 3D7 infected in human O+ erythrocytes assessed as cessation of nuclear division at IC90 after 24 hrs by SYBR Green I-based flow cytometry. The series is classed as functional, organism-based.
Series [9] has as its system Plasmodium falciparum. Kind of series: Plasmocidal activity against intraerythrocytic chloroquine-sensitive Plasmodium falciparum 3D7 infected in human O+ erythrocytes assessed as inhibition of parasitic proliferation at IC90 after 24 to 96 hrs by flow cytometry. The format is functional, organism-based.
Series [10] concerns Plasmodium falciparum. The experiment in a line: Gametocytocidal activity against Plasmodium falciparum NF54-Mal8p1.16-GFP-Luc late (4 to 5) gametocyte assessed as inhibition of parasite viability at 5 uM after 48 hrs by luciferase reporter assay. The format is functional, organism-based. In a few lines:
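NF54 luciferase reporter line; gametocytogenesis induced in glucose-free medium under hypoxia without shaking, with daily medium changes. Mature stage IV/V gametocytes were used on day 10, at 2% gametocytemia and 2% hematocrit. Compound at 5 µM for 48 h, hypoxic, 37 °C, in triplicate; three biological repeats. Read-out was luciferase in lysates with luciferin substrate.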

The nature of series [11]: Inhibition of NP-40-mediated beta-hematin formation at >400 uM after 5 hrs by pyridine-ferrichrome method. The series is classed as functional. In a few lines:
(§2)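 NP-40 detergent (305.5 µM), water and DMSO mixed with compound over a concentration range. Incubated 5 h at 37 °C with hematin in 1 M acetate buffer, pH 4.8, with occasional shaking. β-Hematin measured by the pyridine-ferrichrome method, absorbance at 405 nm. Three biological repeats in triplicate.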

The test system of series [12] is Plasmodium falciparum. The experiment in a line: Plasmocidal activity against intraerythrocytic early trophozoitic stage of chloroquine-sensitive Plasmodium falciparum 3D7 infected in human O+ erythrocytes assessed as non-progressive pyknotic phenotype with apparently dying morphology at IC90 measured over 48 hrs single lifecycle by Giemsa staining based microscopy. The series is classed as functional, organism-based.

For series [13], the system named is Plasmodium falciparum. The experiment in a line: Plasmocidal activity against intraerythrocytic chloroquine-sensitive Plasmodium falciparum 3D7 infected in human O+ erythrocytes assessed as cessation of nuclear division measured as proportion of schizonts containing 2N nuclear content at IC90 after 96 hrs by SYBR Green I-based flow cytometry. The series is classed as functional.

Series [14] relates to Plasmodium falciparum. The experiment in a line: Plasmocidal activity against intraerythrocytic chloroquine-sensitive Plasmodium falciparum 3D7 infected in human O+ erythrocytes assessed as cessation of nuclear division measured as proportion of schizonts containing >2N nuclear content at IC90 after 96 hrs by SYBR Green I-based flow cytometry. The format is functional.
Series [15] concerns Plasmodium falciparum. The experiment in a line: Plasmocidal activity against intraerythrocytic chloroquine-sensitive Plasmodium falciparum 3D7 infected in human O+ erythrocytes assessed as irreversible inhibition of parasitic viability at IC90 pulsed with compound for 12 hrs followed by drug wash-out measured after 36 hrs by SYBR Green 1 based flow cytometry. The format is functional. The essentials:
(§3)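 Cultures were washed once in RPMI 1640 and diluted 1:40. Proliferation followed at set times over 36 h by SYBR Green I DNA fluorescence.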

The subject of series [16] is Plasmodium falciparum. The experiment in a line: Plasmocidal activity against intraerythrocytic chloroquine-sensitive Plasmodium falciparum 3D7 infected in human O+ erythrocytes assessed as irreversible inhibition of parasitic viability at 10XIC90 pulsed with compound for 12 hrs followed by drug wash-out measured after 36 hrs by SYBR Green 1 based flow cytometry. The format is functional, organism-based. The essentials: as §3

Series [17] concerns Plasmodium falciparum. Kind of series: Plasmocidal activity against intraerythrocytic chloroquine-sensitive Plasmodium falciparum 3D7 infected in human O+ erythrocytes assessed as cessation of nuclear division measured as proportion of rings/trophozoites containing 1N nuclear content at IC90 after 96 hrs by SYBR Green I-based flow cytometry.
Series [18] in a line: as §1. The series is classed as cell-based. To be noted: HepG2 cells.
In series [19] the test system is HepG2. The experiment in a line: Cytotoxicity against human HepG2 cells assessed as cell viability at 5000XIC50 for Plasmodium falciparum 3D7 after 48 hrs by LDH assay. The series is classed as cell-based. The settings on record: hepg2, 48 h.
A short description of series [20]: Inhibition of NP-40-mediated beta-hematin formation at 1 mM after 5 hrs by pyridine-ferrichrome method. The series is classed as functional. In a few lines:
as §2

Series [21] is described as follows: Inhibition of NP-40-mediated beta-hematin formation after 5 hrs by pyridine-ferrichrome method. The format is functional.

Activity calls are given as the source filed them. No cut-off for these calls is given here.

For the compound `C(CCCNCCCNCC1CCCCCC1)CCCNCCCNCC1CCCCCC1`, the IC50 in the series on Plasmodium falciparum [1] was 110 nM; in the series with Plasmodium falciparum [2], 120 nM.

`O=C(NCCCNCCCCCNCCCNC(=O)NCC(c1ccccc1)c1ccccc1)NCC(c1ccccc1)c1ccccc1`: the half-maximal inhibitory concentration (IC50) in the series on Plasmodium falciparum [1] amounted to 28 nM; in the series on Plasmodium falciparum [3], 18 nM; in the series with Plasmodium falciparum [4], 40 nM. The “Ratio IC50” value with Plasmodium falciparum [5] is listed as 0.64. The GI50 in the series with HepG2 [6] was 94.5 µM. The “Selectivity Index” value in [7] amounted to 3375. The outcome in the series with Plasmodium falciparum [8] was Active. In addition, the inhibition entry with Plasmodium falciparum [9] is “Active”.

As for `S=C(NCCCNCCCCCNCCCNC(=S)NCCC(c1ccccc1)c1ccccc1)NCCC(c1ccccc1)c1ccccc1`, the half-inhibitory concentration (IC50) in the series on Plasmodium falciparum [1] was 76 nM; in the series with Plasmodium falciparum [3], 41 nM; with Plasmodium falciparum [4] it was 62 nM. The “Ratio IC50” value with Plasmodium falciparum [5] was determined as 0.54. Moreover, the GI50 with HepG2 [6] was 50.6 µM. In addition, the “Selectivity Index” value in series [7] is reported as 666. The inhibition entry with Plasmodium falciparum [10] is “Active”.

As to `O=C(NCCCNCCCCCNCCCNC(=O)NCCC(c1ccccc1)c1ccccc1)NCCC(c1ccccc1)c1ccccc1`, the IC50 worked out at 30 nM with Plasmodium falciparum [1], 36 nM in the series on Plasmodium falciparum [3] and 56 nM with Plasmodium falciparum [4]. Besides, in the series on Plasmodium falciparum [5], the “Ratio IC50” value is listed as 1.2. The inhibition result (in [11]; with Plasmodium falciparum [9]; in the series on Plasmodium falciparum [16]) was “Active” each time. For the same compound, the GI50 with HepG2 [6] is 153 µM. Further, in series [7], the “Selectivity Index” value came out at 5090. Also, the result in the series on Plasmodium falciparum [12] and in the series on Plasmodium falciparum [8] was Active. Besides, the Activity with Plasmodium falciparum [13] was 10%; with Plasmodium falciparum [14] it was 2%; in the series on Plasmodium falciparum [17], 88%. Further, the “inhibition (INH)” value in the series on Plasmodium falciparum [15] is above 40%.

As to `S=C(NCCCNCCCCCCNCCCNC(=S)NC(c1ccccc1)c1ccccc1)NC(c1ccccc1)c1ccccc1`, the “Ratio IC50” value with Plasmodium falciparum [5] is listed as 1.2. The GI50 at 48 h in series [18] was above 200 µM.

Turning to `O=C(NCCCNCCCCCCCNCCCNC(=O)NC(c1ccccc1)c1ccccc1)NC(c1ccccc1)c1ccccc1`, the “Ratio IC50” value in the series with Plasmodium falciparum [5] was 1.7. Moreover, in series [18], the GI50 at 48 h is above 200 µM.

Turning to `S=C(NCCCNCCCCCNCCCNC(=S)NC(c1ccccc1)c1ccccc1)NC(c1ccccc1)c1ccccc1`, the values for the IC50 in the series on Plasmodium falciparum [1], in the series on Plasmodium falciparum [3] and in the series on Plasmodium falciparum [4] were 68 nM, 35 nM and 75 nM, respectively. The “Ratio IC50” value in the series on Plasmodium falciparum [5] amounted to 0.51. For the same compound, in the series on HepG2 [6], the GI50 was found to be 44.8 µM. The “Selectivity Index” value in [7] was found to be 659. The inhibition result in the series on Plasmodium falciparum [10] was “Active”.

Take `O=C(NCCCNCCCCCNCCCNC(=O)NC(c1ccccc1)c1ccccc1)NC(c1ccccc1)c1ccccc1`: the half-maximal inhibitory concentration (IC50) in the series with Plasmodium falciparum [1] is 47 nM; with Plasmodium falciparum [3] it was 20 nM; in the series on Plasmodium falciparum [4] it was 65 nM. For the same compound, the “Ratio IC50” value in the series on Plasmodium falciparum [5] is listed as 0.43. For the same compound, the GI50 in the series on HepG2 [6] stood at 240 µM. In [7], the “Selectivity Index” value is given as 5113.

As for `O=C(NCCCNCCCCCNCCCNC(=O)Nc1ccccc1)Nc1ccccc1`, the concentration for half-maximal inhibition (IC50) came out at 246 nM in the series on Plasmodium falciparum [1], 49 nM with Plasmodium falciparum [3] and 177 nM in the series on Plasmodium falciparum [4]. Further, the “Ratio IC50” value in the series on Plasmodium falciparum [5] is listed as 0.2. Besides, in the series with HepG2 [19], the Activity was 100%. In addition, the “Selectivity Index” value in series [7] is above 5000.

With `O=C(NCCCNCCCCCNCCCNC(=O)NCc1ccccc1)NCc1ccccc1`, the IC50 with Plasmodium falciparum [1] was determined as 793 nM; in the series with Plasmodium falciparum [3] it was 171 nM; in the series with Plasmodium falciparum [4], 593 nM. Further, in the series with Plasmodium falciparum [5], the “Ratio IC50” value is 0.22. For the same compound, the inhibition result in series [20] was “inactive”. Also, the 50% growth inhibitory concentration (GI50) in the series with HepG2 [6] was determined as 1950 µM. Also, the “Selectivity Index” value in [7] was found to be 2456.

Take `N=C(N)NCCCNCCCNCCCNC(=N)N`: the 50% inhibitory concentration (IC50) in the series with Plasmodium falciparum [1] came out at 147000 nM; with Plasmodium falciparum [4], 110000 nM.

For `S=C(NCCCNCCCCCNCCCNC(=S)NCC(c1ccccc1)c1ccccc1)NCC(c1ccccc1)c1ccccc1`, the half-maximal inhibitory concentration (IC50) in the series with Plasmodium falciparum [1] is 40 nM; in the series on Plasmodium falciparum [3] it was 47 nM; in the series with Plasmodium falciparum [4], 56 nM; in series [21], 16.7 µM. Besides, the “Ratio IC50” value in the series on Plasmodium falciparum [5] amounted to 1.18. Further, the GI50 in the series on HepG2 [6] was 52.2 µM. Besides, the “Selectivity Index” value in [7] came to 1305.

On to `S=C(NCCCNCCCCNCCCNC(=S)NCc1ccccc1)NCc1ccccc1`, for which the GI50 at 48 h in series [18] is above 200 µM.

Take `O=C(NCCCNCCCCCCNCCCNC(=O)Nc1ccccc1)Nc1ccccc1`: the “Ratio IC50” value in the series with Plasmodium falciparum [5] was determined as 0.3.

As for `O=C(NCCCNCCCCCCCNCCCNC(=O)NCC(c1ccccc1)c1ccccc1)NCC(c1ccccc1)c1ccccc1`, the “Ratio IC50” value in the series with Plasmodium falciparum [5] came out at 1.4.

On to `O=C(NCCCNCCCCCCCNCCCNC(=O)NCCC(c1ccccc1)c1ccccc1)NCCC(c1ccccc1)c1ccccc1`, for which the “Ratio IC50” value in the series with Plasmodium falciparum [5] amounted to 1.13.

For the compound `S=C(NCCCNCCCCCNCCCNC(=S)NCc1ccccc1)NCc1ccccc1`, the half-maximal inhibitory concentration (IC50) with Plasmodium falciparum [1] was found to be 249 nM; in the series with Plasmodium falciparum [3], 42 nM; in the series with Plasmodium falciparum [4], 178 nM. Besides, in the series on Plasmodium falciparum [5], the “Ratio IC50” value was found to be 0.17. In the series with HepG2 [19], the Activity worked out at 100%. Also, the “Selectivity Index” value in series [7] is on record as above 5000.

As to `S=C(NCCCNCCCCCCNCCCNC(=S)NCc1ccccc1)NCc1ccccc1`, the “Ratio IC50” value with Plasmodium falciparum [5] is 1.9. In addition, in series [18], the GI50 at 48 h was above 200 µM.

For `N=C(N)NCCCNCCCCCCCNCCCNC(=N)N`, the IC50 in the series on Plasmodium falciparum [4] is 70300 nM.

For the compound `N=C(N)NCCCNCCCCNCCCNC(=N)N`, the half-maximal inhibitory concentration (IC50) worked out at 80000 nM in the series on Plasmodium falciparum [1] and 14200 nM in the series with Plasmodium falciparum [4].
